Measurements taken from ChEMBL document CHEMBL3286393 (J Med Chem, 2014).
Activity calls are given as the source filed them. The rule behind the calls is not given here.

Legend:
[1] = molecular target: T1, Polyunsaturated fatty acid lipoxygenase ALOX12 (Homo sapiens, UniProt P18054); assay: Inhibition of 12-LO in human neutrophils
T1 sequence (P18054 whole entry): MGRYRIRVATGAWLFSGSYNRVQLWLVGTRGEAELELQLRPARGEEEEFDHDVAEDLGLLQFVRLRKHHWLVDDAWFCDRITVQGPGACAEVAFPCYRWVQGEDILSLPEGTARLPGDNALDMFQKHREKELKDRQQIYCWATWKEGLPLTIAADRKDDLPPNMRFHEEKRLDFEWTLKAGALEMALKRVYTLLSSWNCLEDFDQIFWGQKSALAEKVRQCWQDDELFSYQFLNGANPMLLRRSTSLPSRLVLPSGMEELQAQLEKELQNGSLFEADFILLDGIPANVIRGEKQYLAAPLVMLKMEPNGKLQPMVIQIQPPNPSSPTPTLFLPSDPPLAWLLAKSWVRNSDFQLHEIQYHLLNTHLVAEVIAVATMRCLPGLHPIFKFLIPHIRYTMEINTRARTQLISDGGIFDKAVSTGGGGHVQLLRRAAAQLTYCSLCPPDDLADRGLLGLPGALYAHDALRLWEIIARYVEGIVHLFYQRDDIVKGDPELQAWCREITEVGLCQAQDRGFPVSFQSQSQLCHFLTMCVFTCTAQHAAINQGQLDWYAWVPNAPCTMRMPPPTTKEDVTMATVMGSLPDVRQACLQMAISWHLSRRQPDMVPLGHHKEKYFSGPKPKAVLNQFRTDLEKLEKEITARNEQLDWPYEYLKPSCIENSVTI

[2] = molecular target: T2, Prostaglandin E synthase (Homo sapiens) (UniProt O14684); assay: (§1) Inhibition of mPGES1-mediated PGE2 formation in LPS-stimulated human monocytes preincubated for 15 mins before arachidonic acid substrate addition measured after 30 mins by UPLC-MS/MS analysis; format: cell-based
T2 sequence (whole entry): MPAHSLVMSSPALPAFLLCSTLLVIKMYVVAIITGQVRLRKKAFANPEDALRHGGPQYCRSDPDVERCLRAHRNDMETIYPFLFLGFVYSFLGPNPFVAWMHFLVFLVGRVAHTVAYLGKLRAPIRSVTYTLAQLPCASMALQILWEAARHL
How it was run: (§2)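 Fresh human monocytes (adherence-isolated, >85% CD14+; 5 × 10⁶/well) primed with LPS 1 μg/mL for 24 h. Washed, 15 min preincubation, then 2.5 μM A23187 plus 20 μM arachidonic acid for 30 min. Eicosanoids extracted and measured by UPLC-MS/MS, normalized to PGB1 as relative intensities. Two to three independent experiments.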

[3] = molecular target: T3, Polyunsaturated fatty acid lipoxygenase ALOX15 (Homo sapiens, UniProt P16050); assay: Inhibition of 15-LO-mediated 15-HETE formation in LPS-stimulated human monocytes preincubated for 15 mins before arachidonic acid substrate addition measured after 30 mins by UPLC-MS/MS analysis; format: cell-based
T3 sequence (P16050 whole entry): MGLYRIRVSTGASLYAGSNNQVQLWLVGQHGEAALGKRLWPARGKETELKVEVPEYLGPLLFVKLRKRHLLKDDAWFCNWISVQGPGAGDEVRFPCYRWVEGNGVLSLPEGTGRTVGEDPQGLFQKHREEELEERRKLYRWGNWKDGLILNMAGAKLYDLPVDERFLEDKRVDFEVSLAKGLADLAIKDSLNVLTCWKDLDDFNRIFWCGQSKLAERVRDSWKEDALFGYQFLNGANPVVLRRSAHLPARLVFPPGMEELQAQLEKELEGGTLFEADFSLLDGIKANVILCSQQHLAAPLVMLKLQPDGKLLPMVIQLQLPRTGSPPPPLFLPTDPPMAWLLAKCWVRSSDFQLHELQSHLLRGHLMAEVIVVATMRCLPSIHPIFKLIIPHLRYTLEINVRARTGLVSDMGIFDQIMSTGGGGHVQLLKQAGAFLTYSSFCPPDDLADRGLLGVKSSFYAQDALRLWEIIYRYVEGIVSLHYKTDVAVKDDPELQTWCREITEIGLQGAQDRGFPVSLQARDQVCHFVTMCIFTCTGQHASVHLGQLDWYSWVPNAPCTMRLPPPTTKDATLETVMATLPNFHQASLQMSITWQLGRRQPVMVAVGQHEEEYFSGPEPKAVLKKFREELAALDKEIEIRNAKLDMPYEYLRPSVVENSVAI

Monocyte = assay: Inhibition of thromboxane B2 formation in LPS-stimulated human monocytes preincubated for 15 mins before arachidonic acid substrate addition measured after 30 mins by UPLC-MS/MS analysis; format: functional, cell-based; how it was run: as §2
Prostaglandin E synthase = molecular target: T4, Prostaglandin E synthase (Homo sapiens, UniProt O14684); assay: as §1; format: cell-based; how it was run: as §2
T4 sequence (O14684 whole entry): T2 sequence (whole entry)

[4] = molecular target: T5, Polyunsaturated fatty acid 5-lipoxygenase (Homo sapiens) (UniProt P09917); assay: Inhibition of 5-LO in human neutrophils using arachidonic acid as substrate assessed as residual activity preincubated at 10 uM for 15 mins measured after 10 mins by HPLC analysis relative to control
T5 sequence (whole entry): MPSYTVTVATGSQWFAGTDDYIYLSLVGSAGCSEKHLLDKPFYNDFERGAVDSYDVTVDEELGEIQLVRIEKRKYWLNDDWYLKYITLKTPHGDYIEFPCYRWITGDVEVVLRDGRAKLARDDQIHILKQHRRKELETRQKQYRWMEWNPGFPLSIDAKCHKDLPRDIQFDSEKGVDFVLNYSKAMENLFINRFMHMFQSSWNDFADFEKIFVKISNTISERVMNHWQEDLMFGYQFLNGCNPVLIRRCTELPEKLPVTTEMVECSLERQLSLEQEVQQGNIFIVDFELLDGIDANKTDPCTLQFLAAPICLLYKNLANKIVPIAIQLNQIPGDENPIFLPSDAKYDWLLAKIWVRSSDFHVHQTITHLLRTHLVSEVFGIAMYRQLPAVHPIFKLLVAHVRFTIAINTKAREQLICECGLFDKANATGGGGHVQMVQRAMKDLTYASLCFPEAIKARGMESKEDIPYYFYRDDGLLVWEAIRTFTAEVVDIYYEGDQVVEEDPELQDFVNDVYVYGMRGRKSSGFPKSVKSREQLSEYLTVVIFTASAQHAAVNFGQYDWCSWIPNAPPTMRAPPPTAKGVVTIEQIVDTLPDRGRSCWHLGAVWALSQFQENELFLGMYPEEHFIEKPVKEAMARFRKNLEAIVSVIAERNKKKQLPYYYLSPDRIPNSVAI
How it was run: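 Fresh human neutrophils, 1 × 10⁷/mL in PBS pH 7.4 with 1 mM CaCl2 and 1 mg/mL glucose, preincubated 15 min at 37 °C. Stimulated with 2.5 μM A23187 plus 20 μM arachidonic acid for 10 min at 37 °C; methanol stop. LTB4, its all-trans isomers and 5-H(P)ETE by HPLC.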

Mus musculus = assay: Antiinflammatory activity in zymosan-induced peritonitis CD1 mouse model assessed as suppression of MPO activity at 10 mg/kg, ip administered 30 mins before challenge measured 4 hrs post zymosan challenge relative to control; format: functional; details: route intraperitoneal
How it was run: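 In male CD-1 mice (n = 5−11 per group), dose was given ip in 2% DMSO/saline 30 min before ip zymosan (2 mg/mL, 0.5 mL). Lavage 4 h later. Pelleted exudate cells disrupted; supernatant mixed with 0.167 mg/mL o-dianisidine and 0.0005% H2O2 in PBS, read kinetically by absorbance. U/mL from human neutrophil MPO calibration; % inhibition vs vehicle.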

SMILES	IC50 [1] [µM]	inhibition [2]	IC50 (Prostaglandin E synthase) [nM]	Activity [4] [%]	also measured
COc1cc(/C=C/c2cc(-c3ccc(O)c(OC)c3)[nH]n2)ccc1O	7.7	Active			
COc1cc(/C=C/C(=O)CC(=O)/C=C/c2ccc(O)c(OC)c2)ccc1O [CURCUMIN]			1200		IC50 [3]: 1200 nM; IC50 (Monocyte): 1200 nM
COc1cc(/C=C/c2cc(/C=C/c3ccc(O)c(OC)c3)[nH]n2)ccc1O [CURCUMIN PYRAZOLE]	7.3	Active			
COc1cc(/C=C/C(=O)CC(=O)/C=C/c2cc(CC=C(C)C)c(O)c(OC)c2)cc(CC=C(C)C)c1O				74.3	
COc1cc(/C=C/c2cc(/C=C/c3cc(CC=C(C)C)c(O)c(OC)c3)[nH]n2)cc(CC=C(C)C)c1O			> 10000		inhibition in vivo at 10 mg/kg (Mus musculus): 39%
COc1cc(CCC(=O)CC(=O)CCc2ccc(O)c(OC)c2)ccc1O [TETRAHYDROCURCUMIN]				70.1	
